The first test deals with Human immunodeficiency virus 1. Kind of test: Antiviral activity against HIV1 3B in MT2 cells by MTT assay. The class given is functional, organism-based. As to conditions: Human immunodeficiency virus 1, 3B, MT2; read-out: EC50. A digest of the protocol: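 HIV-1 IIIB infection of MT-2 human T cells, with MTT colorimetric read-out of cell protection.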
Regarding `Clc1ccc(Nc2nccs2)cc1OCC1=CCCC1`, the concentration giving a half-maximal response (EC50) is 5 µM.
For the compound `N#Cc1ccc(Nc2nccs2)cc1OCc1nccs1`, the EC50 was 4.5 µM.
Regarding `Clc1ccc(Nc2nccs2)cc1OCc1ccccc1`, the EC50 turned out to be 6 µM.
With `N#Cc1ccc(Nc2nccs2)cc1OCc1ccco1`, the EC50 is 1.2 µM.
On the same count and under the same terms, next, `Clc1ccc(Nc2nccs2)cc1OCc1ccoc1`: 7 µM.
As for `COc1ccnc(Nc2ccc(C)c(OCC=C(C)C)c2)n1`, the concentration for a half-maximal effect (EC50) came out at 0.32 µM.
On the same count and under the same terms, in the case of `CC/C(C)=C\COc1cc(Nc2nccs2)ccc1Cl` it was 1 µM; in that of `COc1ccc(Nc2nc(CO)cs2)cc1OCC=C(C)C`, 9 µM; in that of `Clc1ccc(Nc2nccs2)cc1OCc1ccsc1`, 5.5 µM.
On the same count and under the same terms, next, `Clc1ccc(Nc2nccs2)cc1OCc1cccs1`: 10 µM; `CC(C)=CCOc1cc(Nc2ncc(Br)c(N)n2)ccc1Cl`: 0.7 µM.
Take `Clc1ccc(Nc2nccs2)cc1OCc1ccco1`: the EC50 is 4 µM.

The test is the same for the next values; noted with them: mt2.
Regarding `COCc1ccnc(Nc2ccc(Cl)c(OCC=C(C)C)c2)n1`, the EC50 entry is given as “Not Active”.
Still for that read-out and setting: next, `N#Cc1ccc(Nc2nccs2)cc1OCc1ccsc1`: “Not Active”.
In the case of `N#Cc1ccc(Nc2nccs2)cc1OCc1ccoc1`, the EC50 entry is reported as “Not Active”.
On to `CC(C)=CCOc1cc(Nc2nccs2)ccc1C(=O)O`, for which the EC50 result is on record as “Not Active”.
Same read-out and setting: in the case of `CC(C)=CCOc1cc(Nc2nccc(CO)n2)ccc1Cl` it was “Not Active”; in that of `N#Cc1ccc(Nc2nccs2)cc1OCC1=CCCC1`, “Not Active”.
On the same count and under the same terms, in the case of `Clc1ccc(Nc2nccs2)cc1OCc1nccs1` it was “Not Active”; in that of `CC1=C(COc2cc(Nc3nccs3)ccc2Cl)CCC1`, “Not Active”.
Still for that read-out and setting: next, `N#Cc1ccc(Nc2nccs2)cc1OCc1cccs1`: “Not Active”; `Clc1ccc(Nc2nccs2)cc1OCC1CCCCC1`: “Not Active”; `CC(C)=CCOc1cc(Nc2nc(C)cc(N)n2)ccc1Cl`: “Not Active”.
With `CC(C)=CCOc1cc(Nc2nc(N)cc(Cl)n2)ccc1Cl`, the EC50 result is recorded as “Not Active”.

Another test deals with MT2. In words: Cytotoxicity against human MT2 cells by MTT assay. The class given is functional.
Conditions: not given; call rule not given here
`Clc1ccc(Nc2nccs2)cc1OCC1=CCCC1`: the midpoint of cytotoxicity, the CC50, lay at 15 µM.
Same read-out and setting: next, `COCc1ccnc(Nc2ccc(Cl)c(OCC=C(C)C)c2)n1`: over 25 µM; `N#Cc1ccc(Nc2nccs2)cc1OCc1ccsc1`: 1.1 µM; `N#Cc1ccc(Nc2nccs2)cc1OCc1nccs1`: 20 µM.
The same measure, in the same setting: in the case of `COc1cc(OC)nc(Nc2ccc(Cl)c(OCC=C(C)C)c2)n1` it was 28 µM.
Still for that read-out and setting: in the case of `N#Cc1ccc(Nc2nccs2)cc1OCc1ccoc1` it was 4 µM; in that of `CC(C)=CCOc1cc(Nc2ncccn2)ccc1Cl`, 2.5 µM.
As to `CC(C)=CCOc1cc(Nc2nccs2)ccc1C(=O)O`, the CC50 is 17 µM.
Still for that read-out and setting: in the case of `Clc1ccc(Nc2nccs2)cc1OCc1ccccc1` it was 17 µM.
Still for that read-out and setting: next, `CC(C)=CCOc1cc(Nc2nccc(CO)n2)ccc1Cl`: 0.22 µM.
Take `CC(C)=CCOc1cc(Nc2nccs2)ccc1C#N`: the CC50 turned out to be 0.75 µM.
On to `N#Cc1ccc(Nc2nccs2)cc1OCC1=CCCC1`, for which the 50% cytotoxic concentration (CC50) was 1.7 µM.
On the same count and under the same terms, next, `Clc1ccc(Nc2nccs2)cc1OCc1nccs1`: 20 µM; `N#Cc1ccc(Nc2nccs2)cc1OCc1ccco1`: 18 µM.
On the same count and under the same terms, in the case of `Clc1ccc(Nc2nccs2)cc1OCc1ccoc1` it was 26 µM; in that of `CC1=C(COc2cc(Nc3nccs3)ccc2Cl)CCC1`, 11 µM; in that of `CSc1ccnc(Nc2ccc(Cl)c(OCC=C(C)C)c2)n1`, 2.8 µM.
Still for that read-out and setting: in the case of `COc1ccnc(Nc2ccc(C)c(OCC=C(C)C)c2)n1` it was 41 µM; in that of `CC/C(C)=C\COc1cc(Nc2nccs2)ccc1Cl`, 18 µM.
The compound `COc1ccc(Nc2nc(CO)cs2)cc1OCC=C(C)C` showed a CC50 of 80 µM. This CC50 lies about 4.4-fold higher than the previous one.
The same measure, in the same setting: in the case of `COc1cc(N)nc(Nc2ccc(Cl)c(OCC=C(C)C)c2)n1` it was 19 µM; in that of `Clc1ccc(Nc2nccs2)cc1OCc1ccsc1`, 38 µM.
On to `Clc1ccc(Nc2nccs2)cc1OCc1cccs1`, for which the midpoint of cytotoxicity, the CC50, lay at 38 µM.
The same measure, in the same setting: in the case of `CC(C)=CCOc1cc(Nc2ncc(Br)c(N)n2)ccc1Cl` it was 12 µM; in that of `N#Cc1ccc(Nc2nccs2)cc1OCc1cccs1`, 4.1 µM.
On to `Clc1ccc(Nc2nccs2)cc1OCC1CCCCC1`, for which the midpoint of cytotoxicity, the CC50, lay at 15 µM.
In turn, `CC(C)=CCOc1cc(Nc2nc(C)cc(N)n2)ccc1Cl` came in with a CC50 of under 0.004 µM.
Still for that read-out and setting: in the case of `CC(C)=CCOc1cc(Nc2nc(N)cc(Cl)n2)ccc1Cl` it was 0.014 µM; in that of `Clc1ccc(Nc2nccs2)cc1OCc1ccco1`, 18 µM.
